Converted amounts (≈) assume the structure as drawn.
Experiments:
[1] = Antibacterial activity against Salmonella enterica subspecies enterica serotype Dublin OCC 627 after 18 hrs; type: functional, Salmonella enterica subsp. enterica serovar Dublin; details: OCC 627, 18 h
Summary of the method: (§1)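 Broth microdilution in Nutrient Broth No. 2; stocks in ethanol diluted to 0.01–128 µg/ml (triclosan) or 0.25–256 µg/ml (glycosides). Overnight 37 °C NB2 cultures diluted 1 in 10^4 in saline and added to the dilutions. Incubation at 37 °C with agitation, OD read every 15 min; MIC is the lowest concentration preventing any OD rise after 18 h.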

Staphylococcus aureus [2] = assay: Antibacterial activity against Staphylococcus aureus ATCC 25923 after 18 hrs; type: functional; details: ATCC 25923, 18 h; summary of the method: as §1
Streptococcus pneumoniae = assay: Antibacterial activity against Streptococcus pneumoniae 6305 after 18 hrs; type: functional; details: Streptococcus pneumoniae, 6305, 18 h
Summary of the method: (§2)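 Broth microdilution in Nutrient Broth No. 2. Ethanol stocks were diluted in broth to 0.01–128 µg/ml for triclosan and 0.25–256 µg/ml for glycosides. Overnight 37°C NB2 cultures were diluted 1 in 10^4 in saline and added to the wells. Plates were incubated at 37°C with OD read every 15 min after agitation. MIC was the lowest concentration giving no OD increase at 18 h.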

[3] = system: Staphylococcus epidermidis; assay: Antibacterial activity against Staphylococcus epidermidis ATCC 12228 after 18 hrs; type: functional; details: ATCC 12228, 18 h; summary of the method: as §1
Streptococcus agalactiae = assay: Antibacterial activity against Streptococcus agalactiae OCC 182 after 18 hrs; type: functional; details: OCC 182, 18 h; summary of the method: as §2
Staphylococcus aureus [4] = assay: Antibacterial activity against Staphylococcus aureus OCC 104 after 18 hrs; type: functional; details: OCC 104, 18 h; summary of the method: as §1
Serratia marcescens = assay: Antibacterial activity against Serratia marcescens OCC 217 after 18 hrs; type: functional; details: OCC 217, 18 h; summary of the method: as §1
Salmonella typhimurium = assay: Antibacterial activity against Salmonella enterica subspecies enterica serotype typhimurium ATCC 14028 after 18 hrs; type: functional, Salmonella enterica subsp. enterica serovar Typhimurium; details: ATCC 14028, 18 h; summary of the method: as §1
[5] = Antibacterial activity against Salmonella enterica subspecies enterica serotype Infantis OCC 2133 after 18 hrs; type: functional, Salmonella enterica subsp. enterica serovar Infantis; details: OCC 2133, 18 h; summary of the method: as §1
Staphylococcus aureus [6] = assay: Antibacterial activity against Staphylococcus aureus NCTC 13758 after 18 hrs; type: functional; details: NCTC 13758, 18 h; summary of the method: as §1
Proteus mirabilis = assay: Antibacterial activity against Proteus mirabilis ATCC 12453 after 18 hrs; type: functional; details: ATCC 12453, 18 h; summary of the method: as §1
[7] = Antibacterial activity against Enterobacter cloacae ATCC 13047 after 18 hrs; type: functional, Enterobacter cloacae subsp. cloacae; details: ATCC 13047, 18 h; summary of the method: as §1
Bacillus subtilis = assay: Antibacterial activity against Bacillus subtilis NCTC 10073 after 18 hrs; type: functional; details: NCTC 10073, 18 h; summary of the method: as §1
[8] = Antibacterial activity against Salmonella enterica subspecies enterica serotype Arizonae OCC 706 after 18 hrs; type: functional, Salmonella enterica subsp. enterica serovar Arizonae; details: OCC 706, 18 h; summary of the method: as §1
Staphylococcus aureus [9] = assay: Antibacterial activity against Staphylococcus aureus ATCC 9144 after 18 hrs; type: functional; details: ATCC 9144, 18 h; summary of the method: as §1
Proteus vulgaris = assay: Antibacterial activity against Proteus vulgaris OCC 195 after 18 hrs; type: functional; details: OCC 195, 18 h; summary of the method: as §1
Staphylococcus aureus [10] = assay: Antibacterial activity against Staphylococcus aureus ATCC 6538 after 18 hrs; type: functional; details: ATCC 6538, 18 h; summary of the method: as §1
[11] = system: Staphylococcus saprophyticus; assay: Antibacterial activity against Staphylococcus saprophyticus ATCC 15305 after 18 hrs; type: functional; details: ATCC 15305, 18 h; summary of the method: as §2
[12] = Antibacterial activity against Salmonella enterica subspecies enterica serotype Virchow NCTC 5742 after 18 hrs; type: functional, Salmonella enterica subsp. enterica serovar Virchow; details: NCTC 5742, 18 h; summary of the method: as §1
Escherichia coli [13] = assay: Antibacterial activity against Escherichia coli ATCC 10536 after 18 hrs; type: functional; details: ATCC 10536, 18 h; summary of the method: as §1
Klebsiella aerogenes [14] = assay: Antibacterial activity against Klebsiella aerogenes NCTC 8167 after 18 hrs; type: functional; details: NCTC 8167, 18 h; summary of the method: as §1
Klebsiella aerogenes [15] = assay: Antibacterial activity against Enterobacter aerogenes ATCC 13048 after 18 hrs; type: functional; details: ATCC 13048, 18 h; summary of the method: as §1
Escherichia coli [16] = assay: Antibacterial activity against Escherichia coli ATCC 8739 after 18 hrs; type: functional; details: ATCC 8739, 18 h; summary of the method: as §1
Escherichia coli [17] = assay: Antibacterial activity against Escherichia coli OCC 122 after 18 hrs; type: functional; details: OCC 122, 18 h; summary of the method: as §1
Escherichia coli [18] = assay: Antibacterial activity against Escherichia coli NCTC 13216 after 18 hrs; type: functional; details: NCTC 13216, 18 h; summary of the method: as §1
Bacillus cereus = assay: Antibacterial activity against Bacillus cereus ATCC 14579 after 18 hrs; type: functional; details: ATCC 14579, 18 h; summary of the method: as §1
[19] = system: Staphylococcus haemolyticus; assay: Antibacterial activity against Staphylococcus haemolyticus OCC 2223 after 18 hrs; type: functional; details: OCC 2223, 18 h; summary of the method: as §2
Klebsiella pneumoniae = assay: Antibacterial activity against Klebsiella pneumoniae ATCC 13883 after 18 hrs; type: functional; details: ATCC 13883, 18 h; summary of the method: as §1

MIC [1]: 2 to 16 µg/mL (≈ 4.43 to 35.4 µM)
MIC (Staphylococcus aureus [2]): 0.5 µg/mL (≈ 1.11 µM)
MIC (Streptococcus pneumoniae): 128 µg/mL (≈ 283 µM)
MIC [3]: 0.5 µg/mL (≈ 1.11 µM)
MIC (Streptococcus agalactiae): 256 µg/mL (≈ 567 µM)
MIC (Staphylococcus aureus [4]): 0.5 µg/mL (≈ 1.11 µM)
MIC (Serratia marcescens): > 256 µg/mL
MIC (Salmonella typhimurium): 2 to 16 µg/mL (≈ 4.43 to 35.4 µM)
MIC [5]: 2 to 16 µg/mL (≈ 4.43 to 35.4 µM)
MIC (Staphylococcus aureus [6]): 0.5 µg/mL (≈ 1.11 µM)
MIC (Proteus mirabilis): 4 µg/mL (≈ 8.86 µM)
MIC [7]: 0.5 µg/mL (≈ 1.11 µM)
MIC (Bacillus subtilis): 32 µg/mL (≈ 70.8 µM)
MIC [8]: 2 to 16 µg/mL (≈ 4.43 to 35.4 µM)
MIC (Staphylococcus aureus [9]): 0.5 µg/mL (≈ 1.11 µM)
MIC (Proteus vulgaris): 8 µg/mL (≈ 17.7 µM)
MIC (Staphylococcus aureus [10]): 0.5 µg/mL (≈ 1.11 µM)
MIC [11]: 8 µg/mL (≈ 17.7 µM)
MIC [12]: 2 to 16 µg/mL (≈ 4.43 to 35.4 µM)
MIC (Escherichia coli [13]): 0.5 to 32 µg/mL (≈ 1.11 to 70.8 µM)
MIC (Klebsiella aerogenes [14]): 4 µg/mL (≈ 8.86 µM)
MIC (Klebsiella aerogenes [15]): 8 µg/mL (≈ 17.7 µM)
MIC (Escherichia coli [16]): 0.5 to 32 µg/mL (≈ 1.11 to 70.8 µM)
MIC (Escherichia coli [17]): 0.5 to 32 µg/mL (≈ 1.11 to 70.8 µM)
MIC (Escherichia coli [18]): 0.5 to 32 µg/mL (≈ 1.11 to 70.8 µM)
MIC (Bacillus cereus): 256 µg/mL (≈ 567 µM)
MIC (Klebsiella pneumoniae): 0.5 µg/mL (≈ 1.11 µM)
SMILES: OC[C@H]1O[C@@H](Oc2cc(Cl)ccc2Oc2ccc(Cl)cc2Cl)[C@H](O)[C@@H](O)[C@H]1O
MIC [19]: 0.5 µg/mL (≈ 1.11 µM)

— ChEMBL document CHEMBL4325893, “Synthesis and antibacterial profiles of targeted triclosan derivatives” (2019)
